ChEMBL document CHEMBL4387722

Tests used:
[1] = target: T1, Phosphotyrosine protein phosphatase (Mycobacterium tuberculosis, UniProt A0A045ISB3); experiment: Inhibition of Mycobacterium tuberculosis His-tagged PtpB expressed in Escherichia coli Rosetta 2 (DE3) using pNPP as substrate after 30 mins by spectrophotometric method
T1 sequence (A0A045ISB3 whole entry): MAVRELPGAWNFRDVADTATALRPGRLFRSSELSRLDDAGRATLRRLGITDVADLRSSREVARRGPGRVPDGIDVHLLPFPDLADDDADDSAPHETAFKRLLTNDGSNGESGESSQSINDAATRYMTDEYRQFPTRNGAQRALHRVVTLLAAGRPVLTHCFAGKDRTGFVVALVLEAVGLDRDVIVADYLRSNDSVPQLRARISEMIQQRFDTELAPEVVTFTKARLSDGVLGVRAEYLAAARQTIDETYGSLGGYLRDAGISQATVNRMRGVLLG

[2] = target: T2, Tyrosine-protein phosphatase non-receptor type 1 (Homo sapiens, UniProt P18031); experiment: Inhibition of human PTPN1 expressed in Escherichia coli Rosetta 2 (DE3) using pNPP as substrate after 45 mins by spectrophotometric method
T2 sequence (P18031 whole entry): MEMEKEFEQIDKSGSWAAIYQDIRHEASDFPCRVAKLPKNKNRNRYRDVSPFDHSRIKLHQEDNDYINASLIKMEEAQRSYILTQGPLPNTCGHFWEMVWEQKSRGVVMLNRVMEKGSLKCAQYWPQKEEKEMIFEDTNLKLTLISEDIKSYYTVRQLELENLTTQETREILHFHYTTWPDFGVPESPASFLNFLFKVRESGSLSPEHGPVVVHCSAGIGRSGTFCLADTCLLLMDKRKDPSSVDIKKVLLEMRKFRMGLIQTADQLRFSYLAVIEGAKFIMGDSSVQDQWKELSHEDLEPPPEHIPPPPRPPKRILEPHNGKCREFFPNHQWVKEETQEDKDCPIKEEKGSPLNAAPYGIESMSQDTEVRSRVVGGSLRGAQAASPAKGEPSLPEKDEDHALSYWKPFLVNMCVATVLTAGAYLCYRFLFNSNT

[3] = target: T3, Tyrosine-protein phosphatase non-receptor type 2 (Homo sapiens, UniProt P17706); experiment: Inhibition of human PTPN2 expressed in Escherichia coli Rosetta 2 (DE3) using pNPP as substrate after 45 mins by spectrophotometric method
T3 sequence (P17706 whole entry): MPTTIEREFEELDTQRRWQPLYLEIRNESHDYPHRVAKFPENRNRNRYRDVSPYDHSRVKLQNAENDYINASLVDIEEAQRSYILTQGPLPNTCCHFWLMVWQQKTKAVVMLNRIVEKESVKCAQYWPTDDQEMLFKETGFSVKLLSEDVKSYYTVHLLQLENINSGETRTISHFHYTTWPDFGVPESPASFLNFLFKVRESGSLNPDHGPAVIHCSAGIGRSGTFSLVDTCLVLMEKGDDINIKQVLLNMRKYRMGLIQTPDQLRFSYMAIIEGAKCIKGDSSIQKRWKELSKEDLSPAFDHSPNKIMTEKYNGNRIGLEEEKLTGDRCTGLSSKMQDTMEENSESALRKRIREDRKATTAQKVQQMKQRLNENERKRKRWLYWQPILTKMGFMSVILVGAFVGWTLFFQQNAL

[4] = target: T4, Tyrosine-protein phosphatase non-receptor type 5 (Homo sapiens, UniProt P54829); experiment: Inhibition of human PTPN5 expressed in Escherichia coli Rosetta 2 (DE3) using pNPP as substrate after 45 mins by spectrophotometric method
T4 sequence (P54829 whole entry): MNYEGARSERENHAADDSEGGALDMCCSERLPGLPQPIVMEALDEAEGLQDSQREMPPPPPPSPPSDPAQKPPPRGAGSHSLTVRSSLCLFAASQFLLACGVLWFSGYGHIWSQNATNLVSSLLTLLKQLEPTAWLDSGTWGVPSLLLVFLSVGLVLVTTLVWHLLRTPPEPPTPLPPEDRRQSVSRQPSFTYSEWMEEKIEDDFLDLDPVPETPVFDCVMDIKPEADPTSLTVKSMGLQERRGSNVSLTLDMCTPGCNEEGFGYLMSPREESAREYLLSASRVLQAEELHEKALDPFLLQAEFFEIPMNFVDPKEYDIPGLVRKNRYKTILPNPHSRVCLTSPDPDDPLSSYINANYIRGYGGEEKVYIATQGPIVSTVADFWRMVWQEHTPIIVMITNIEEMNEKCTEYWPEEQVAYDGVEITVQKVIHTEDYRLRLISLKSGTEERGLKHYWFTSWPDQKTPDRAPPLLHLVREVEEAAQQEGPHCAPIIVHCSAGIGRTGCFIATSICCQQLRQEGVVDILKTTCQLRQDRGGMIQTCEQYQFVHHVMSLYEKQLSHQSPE

[5] = tested on: Mycobacterium tuberculosis; experiment: Antitubercular activity against Mycobacterium tuberculosis H37Rv after 5 days at 200 uM relative to control; type: functional; settings: 120 h
Procedure, shortened: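 M. tuberculosis grown in liquid culture with compound at a fixed 200 μM for 5 days. Growth inhibition expressed as percent of control.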

[6] = tested on: Mycobacterium tuberculosis; experiment: Antitubercular activity against Mycobacterium tuberculosis H37Rv after 5 days; type: functional, organism-based; settings: 120 h
E. coli GroEL/ES [7] = target: T5, E. coli GroEL/ES (Escherichia coli, UniProt P0A6F5); experiment: Inhibition of Escherichia coli GroEL expressed in Escherichia coliDH5alpha/Escherichia coli GroES expressed in Escherichia coli BL21 (DE3) assessed as reduction in GroEL/GroES-mediated denatured pig heart mitochondrial MDH refolding by measuring MDH enzyme activity using sodium mesoxalate as substrate after 20 to 40 mins by spectrometric analysis
HSP60/HSP10 = HSP60/HSP10 (Homo sapiens, UniProt P10809); experiment: Inhibition of human HSP60 expressed in Escherichia coli Rosetta 2(DE3)/human HSP10 expressed in Escherichia coli Rosetta 2(DE3) pLysS cells assessed as reduction in HSP60/HSP10-mediated denatured pig heart mitochondrial MDH refolding by measuring MDH enzyme activity using sodium mesoxalate as substrate after 40 to 60 mins by spectrometric analysis
[8] = Selectivity index, ratio of IC50 for human PTPN1 to IC50 for Mycobacterium tuberculosis PtpB
[9] = Selectivity ratio of IC50 for inhibition of human HSP60 expressed in Escherichia coli Rosetta 2(DE3)/human HSP10 expressed in Rosetta 2(DE3) pLysS cells to IC50 for inhibition of Escherichia coli GroEL expressed in Escherichia coli DH5alpha/Escherichia coli GroES expressed in Escherichia coli BL21 (DE3)
Procedure, shortened: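 Ratio of IC50s from two analogous chaperonin-mediated refolding assays: human HSP60/10 and E. coli GroEL/ES each refold denatured malate dehydrogenase (dMDH). Refolding is followed through the recovered MDH enzymatic activity in a coupled read-out. IC50s come from dose-response testing. GroEL subunits are at 700 nM in the GroEL/ES assay.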

[10] = Inhibition of refolded rhodanese (unknown origin) preincubated with Escherichia coli GroEL/GroES for 60 mins by measuring rhodanese enzyme activity followed by compound addition by Fe(SCN)3 dye based spectrometric analysis; parameters: species or system Homo sapiens
[11] = target: T6, Malate dehydrogenase, mitochondrial (Sus scrofa, UniProt P00346); experiment: Inhibition of refolded pig heart mitochondrial MDH preincubated with Escherichia coli GroEL/GroES for 45 mins using sodium mesoxalate as substrate followed by compound addition and measured after 20 to 30 mins by spectrometric analysis
T6 sequence (P00346 whole entry): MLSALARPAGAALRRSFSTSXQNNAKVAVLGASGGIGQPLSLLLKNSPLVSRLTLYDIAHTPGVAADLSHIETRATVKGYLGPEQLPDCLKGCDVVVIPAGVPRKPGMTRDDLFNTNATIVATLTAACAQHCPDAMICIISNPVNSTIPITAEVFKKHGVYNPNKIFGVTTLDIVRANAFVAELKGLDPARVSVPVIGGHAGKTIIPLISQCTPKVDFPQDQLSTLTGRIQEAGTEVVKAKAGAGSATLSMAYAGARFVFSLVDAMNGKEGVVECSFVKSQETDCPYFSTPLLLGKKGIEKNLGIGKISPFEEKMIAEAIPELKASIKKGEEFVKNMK

E. coli GroEL/ES [12] = target: T5, E. coli GroEL/ES; experiment: Inhibition of Escherichia coli GroEL expressed in Escherichia coli DH5alpha/Escherichia coli GroES expressed in Escherichia coli BL21 (DE3) assessed as reduction in GroEL/GroES-mediated denatured rhodanese refolding by measuring rhodanese enzyme activity after 45 mins by Fe(SCN)3 dye based spectrometric analysis
[13] = Cytotoxicity against human THLE3 cells assessed as reduction in cell viability after 48 hrs by Alamar blue assay; type: cell-based
Procedure, shortened: (§1)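 Alamar Blue viability read-out. Human liver (THLE-3) and kidney (HEK 293) cells incubated with compound for 48 h. Tested in dose-response to derive CC50.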

[14] = Cytotoxicity against human HEK293 cells assessed as reduction in cell viability after 48 hrs by Alamar blue assay; type: cell-based; procedure, shortened: as §1

T5 sequence (P0A6F5 whole entry, looked up): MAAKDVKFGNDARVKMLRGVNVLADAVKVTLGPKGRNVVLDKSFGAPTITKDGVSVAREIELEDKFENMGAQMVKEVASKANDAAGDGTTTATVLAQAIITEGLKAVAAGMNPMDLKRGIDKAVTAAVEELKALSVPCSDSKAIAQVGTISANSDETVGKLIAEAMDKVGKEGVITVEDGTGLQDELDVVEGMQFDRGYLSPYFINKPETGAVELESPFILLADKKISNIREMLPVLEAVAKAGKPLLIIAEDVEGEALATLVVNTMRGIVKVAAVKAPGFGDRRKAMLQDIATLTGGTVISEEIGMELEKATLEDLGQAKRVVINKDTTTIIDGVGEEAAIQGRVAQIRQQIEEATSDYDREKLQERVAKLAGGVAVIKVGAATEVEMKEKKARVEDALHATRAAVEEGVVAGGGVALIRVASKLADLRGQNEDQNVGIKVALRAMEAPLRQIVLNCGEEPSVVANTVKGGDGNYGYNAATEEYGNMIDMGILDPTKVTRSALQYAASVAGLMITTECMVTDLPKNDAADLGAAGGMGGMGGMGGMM
Sequence of HSP60/HSP10 (P10809 whole entry): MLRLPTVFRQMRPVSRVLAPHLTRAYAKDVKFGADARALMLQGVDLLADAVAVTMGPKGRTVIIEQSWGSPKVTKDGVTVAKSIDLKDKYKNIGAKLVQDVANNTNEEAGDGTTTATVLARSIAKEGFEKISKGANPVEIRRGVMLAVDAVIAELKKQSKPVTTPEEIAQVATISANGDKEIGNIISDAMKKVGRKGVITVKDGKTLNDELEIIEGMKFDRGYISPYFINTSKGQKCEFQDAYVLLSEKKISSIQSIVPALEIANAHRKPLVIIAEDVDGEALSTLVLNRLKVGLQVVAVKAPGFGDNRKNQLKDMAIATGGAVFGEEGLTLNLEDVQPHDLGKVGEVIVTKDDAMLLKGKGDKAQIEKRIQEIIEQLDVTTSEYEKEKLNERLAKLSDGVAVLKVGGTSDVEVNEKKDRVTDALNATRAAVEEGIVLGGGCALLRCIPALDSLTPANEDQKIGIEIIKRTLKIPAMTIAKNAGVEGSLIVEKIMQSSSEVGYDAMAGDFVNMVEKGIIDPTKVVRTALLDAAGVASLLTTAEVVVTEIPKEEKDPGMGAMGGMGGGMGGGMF
Sequence of HSP60/HSP10 (P61604 whole entry, further chain): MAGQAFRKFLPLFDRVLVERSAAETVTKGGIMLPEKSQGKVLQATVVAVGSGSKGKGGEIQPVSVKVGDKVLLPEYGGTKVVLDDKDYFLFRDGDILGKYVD

Row | SMILES | IC50 [1] | IC50 [2] | IC50 [3] | IC50 [4] | inhibition at 200 µM [5] | EC50 [6] | IC50 (E. coli GroEL/ES [7]) | IC50 (HSP60/HSP10) | Ratio IC50 [8] | Ratio IC50 [9] | IC50 [10] | IC50 [11] | IC50 (E. coli GroEL/ES [12]) | CC50 at 48 h [13] | CC50 at 48 h [14]
1 | O=S(=O)(Nc1ccc(-c2nc3cc(NS(=O)(=O)c4ccc(O)cc4)ccc3o2)cc1)c1ccc(O)cc1 | 12 µM | 27 µM | 75 µM | 35 µM | 66% | 94 µM | 0.23 µM | 14 µM | 2.3 | 61 |  |  |  |  | 
2 | O=S(=O)(Nc1ccc(-c2nc3cc(NS(=O)(=O)c4ccccc4)ccc3o2)cc1)c1ccccc1 | 18 µM | 24 µM | 29 to 31 µM | 23 µM | 76% | 28 µM | 4 µM | 80 µM | 1.3 | 20 |  |  |  |  | 
3 | O=S(=O)(Nc1ccc(-c2nc3cc(NS(=O)(=O)c4cccc(O)c4)ccc3o2)cc1)c1cccc(O)c1 | 1.5 µM | 38 µM | 84 µM | 47 µM | 80% | 84 µM | 0.97 µM | 17 µM | 25 | 18 |  |  |  |  | 
4 | O=S(=O)(Nc1ccc2oc(-c3ccc(NS(=O)(=O)c4ccc(Cl)s4)cc3)nc2c1)c1cccs1 | 5.1 µM | 13 µM | 31 µM | 23 µM | 52% | 36 µM | 4 µM | 9.1 µM | 2.5 | 2.3 |  |  |  |  | 
5 | NCc1ccc(S(=O)(=O)Nc2ccc3oc(-c4ccc(NS(=O)(=O)c5ccc(Cl)s5)cc4)nc3c2)cc1 | 4.4 µM | 42 µM | 61 µM | 62 µM | 91% | 59 µM | 4.6 µM | 37 µM | 9.5 | 8 |  |  |  |  | 
6 | O=S(=O)(Nc1ccc(-c2nc3cc(NS(=O)(=O)c4cccs4)ccc3o2)cc1)c1cccs1 | 12 µM | 31 µM | 41 µM | 33 µM | 59% | 34 µM | 5.5 µM | 40 µM | 2.6 | 7.3 |  |  |  |  | 
7 | N#Cc1ccc(S(=O)(=O)Nc2ccc(-c3nc4cc(NS(=O)(=O)c5ccc(C#N)cc5)ccc4o3)cc2)cc1 | 12 µM | 37 µM | 35 µM | 27 µM | 95% | 43 µM | 35 µM | 49 µM | 2.3 | 1.4 |  |  |  |  | 
8 | O=S(=O)(Nc1ccc(-c2nc3cc(NS(=O)(=O)c4ccccc4O)ccc3o2)cc1)c1ccccc1O | 2.3 µM | 23 µM | 39 µM | 25 µM | 79% | 63 µM | 7.7 µM | 18 µM | 10 | 2.3 |  |  |  |  | 
9 | O=S(=O)(Nc1ccc2oc(-c3ccc(NS(=O)(=O)c4ccc(Cl)s4)cc3)nc2c1)c1ccccc1 | 8.8 µM | 14 µM | 28 µM | 24 µM | 72% | 40 µM | 5.6 µM | 9 µM | 1.6 | 1.6 |  |  |  |  | 
10 | O=S(=O)(Nc1ccc(-c2nc3cc(NS(=O)(=O)c4ccc(F)cc4)ccc3o2)cc1)c1ccc(F)cc1 | 18 µM | 27 µM | 28 µM | 23 µM | 48% | 66 µM | 3.3 µM | 67 µM | 1.3 | 20 |  |  |  |  | 
11 | CS(=O)(=O)Nc1ccc(-c2nc3cc(NS(=O)(=O)c4ccc(Cl)s4)ccc3o2)cc1 | 37 µM | 52 µM | 95 µM | 52 µM | 74% | 66 µM | 14 µM | 43 µM | 1.4 | 3.1 |  |  |  |  | 
12 | NCc1ccc(S(=O)(=O)Nc2ccc(-c3nc4cc(NS(=O)(=O)c5ccc(Cl)s5)ccc4o3)cc2)cc1 | 9.1 µM | 56 µM | 91 µM | 75 µM | 94% | 26 µM |  | 48 µM | 6.2 | 37 |  |  |  |  | 
13 | O=S(=O)(Nc1ccc(-c2nc3cc(NS(=O)(=O)c4ccccc4F)ccc3o2)cc1)c1ccccc1F | 16 µM | 36 µM | 31 µM | 26 µM | 54% | 45 µM | 20 µM | 57 µM | 1.6 | 2.9 |  |  |  |  | 
14 | C=Cc1ccc(S(=O)(=O)Nc2ccc3oc(-c4ccccc4)nc3c2)cc1 | 51 µM | 45 µM | 46 µM | 35 µM | 86% | 151 µM | > 100 µM | > 100 µM |  |  | > 100 µM | > 63 µM | 175 µM | 50 µM | 53 µM
